The record followed here is ChEMBL document CHEMBL1154178, “Puupehanol, a sesquiterpene-dihydroquinone derivative from the marine sponge Hyrtios sp” (Bioorg Med Chem Lett, 2009).

Common to all, as to assay type: functional, organism-based
Assay [1] relates to Cryptococcus neoformans. Briefly: Antifungal activity against Cryptococcus neoformans ATCC 90113 after 72 hrs by two fold serial dilution technique at 20 ug/mL. An outline of the steps:
(§1)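 Top concentration in the dilution series was 20 µg/mL.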

The subject of assay [2] is Candida albicans. Briefly: Antifungal activity against Candida albicans ATCC 90028 after 48 hrs by two fold serial dilution technique at 20 ug/mL. In a few lines:
as §1

Assay [3] has as its system Pichia kudriavzevii. The assay can be described thus: Antifungal activity against Candida krusei ATCC 6258 after 48 hrs by two fold serial dilution technique at 20 ug/mL. An outline of the steps: as §1
The test system of assay [4] is Nakaseomyces glabratus. The assay can be described thus: Antifungal activity against Candida glabrata ATCC 90030 after 48 hrs by two fold serial dilution technique at 20 ug/mL. An outline of the steps:
as §1

In assay [5] the test system is Aspergillus fumigatus. The assay can be described thus: Antifungal activity against Aspergillus fumigatus ATCC 90906 after 48 hrs by two fold serial dilution technique at 20 ug/mL. In a few lines:
as §1

Assay [6] has as its system Cryptococcus neoformans. The assay can be described thus: Antifungal activity against Cryptococcus neoformans ATCC 90113 after 72 hrs by two fold serial dilution technique. The settings on record: ATCC 90113, 72 h. In a few lines: as §1
Assay [7] has as its system Candida albicans. Briefly: Antifungal activity against Candida albicans ATCC 90028 after 48 hrs by two fold serial dilution technique. To be noted: ATCC 90028, 48 h.
The subject of assay [8] is Pichia kudriavzevii. Briefly: Antifungal activity against Candida krusei ATCC 6258 after 48 hrs by two fold serial dilution technique. To be noted: ATCC 6258, 48 h.
The test system of assay [9] is Nakaseomyces glabratus. The assay can be described thus: Antifungal activity against Candida glabrata ATCC 90030 after 48 hrs by two fold serial dilution technique. The settings on record: ATCC 90030, 48 h. In a few lines: as §1
In assay [10] the test system is Aspergillus fumigatus. The assay can be described thus: Antifungal activity against Aspergillus fumigatus ATCC 90906 after 48 hrs by two fold serial dilution technique.

In brackets after ≈: the same amount, converted by molar mass. Activity calls are given as the source filed them.

For `CC1(C)CCC[C@]2(C)[C@H]3C=C4C(=CC(=O)[C@H](O)[C@@H]4O)O[C@@]3(C)CC[C@@H]12`, the outcome in the assay with Cryptococcus neoformans [1], in the assay on Candida albicans [2], in the assay on Pichia kudriavzevii [3], in the assay with Nakaseomyces glabratus [4] and with Aspergillus fumigatus [5] was inactive.
The term IC50 denotes the concentration at which inhibition is half-maximal. Low readings indicate inhibition by little substance, high ones a need for much substance. As usually defined, the MFC is the smallest concentration meeting the test's criterion for killing the fungus. One may read the MIC as the least concentration at which growth counts as inhibited. Low values mean greater potency, high ones weaker potency. For the molecule `C[C@@H]1[C@H](O)[C@@H](C)/C=C/C=C/C=C/C=C/C=C/C=C/C=C/[C@H](O[C@@H]2O[C@H](C)[C@@H](O)[C@H](N)[C@@H]2O)C[C@@H]2O[C@](O)(C[C@@H](O)C[C@@H](O)[C@H](O)CC[C@@H](O)C[C@@H](O)CC(=O)O[C@H]1C)C[C@H](O)[C@H]2C(=O)O` [AMPHOTERICIN B], the IC50 in the assay on Cryptococcus neoformans [6] is 0.34 µg/mL (≈ 0.368 µM); with Candida albicans [7] it was 0.26 µg/mL (≈ 0.281 µM); in the assay on Pichia kudriavzevii [8], 0.699 µg/mL (≈ 0.756 µM); in the assay on Nakaseomyces glabratus [9] it was 0.29 µg/mL (≈ 0.314 µM); with Aspergillus fumigatus [10] (ATCC 90906, 48 h), 1.02 µg/mL (≈ 1.1 µM). In addition, the MFC came to 0.63 µg/mL (≈ 0.682 µM) against Cryptococcus neoformans [6]; 0.63 µg/mL (≈ 0.682 µM) in the assay on Nakaseomyces glabratus [9]; 5 µg/mL (≈ 5.41 µM) against Aspergillus fumigatus [10] (ATCC 90906, 48 h). For the same molecule, the MIC against Cryptococcus neoformans [6] and against Nakaseomyces glabratus [9] was 0.63 µg/mL (≈ 0.682 µM) in each case.
In the case of `CC1(C)CCC[C@]2(C)[C@H]3C=C4C(=CC(=O)C(O)=C4Cl)O[C@@]3(C)CC[C@@H]12` [CHLOROPUUPEHENONE], in the assay on Cryptococcus neoformans [6], the concentration for half-maximal inhibition (IC50) is 5.73 µg/mL (≈ 15.8 µM). The MFC against Cryptococcus neoformans [6] was 20 µg/mL (≈ 55.1 µM). This molecule also had an MIC in the assay with Cryptococcus neoformans [6] of 10 µg/mL (≈ 27.6 µM). For the same molecule, the outcome in the assay on Candida albicans [2], in the assay on Pichia kudriavzevii [3], with Nakaseomyces glabratus [4] and in the assay with Aspergillus fumigatus [5] was inactive.
Turning to `CC1(C)CCC[C@]2(C)[C@H]3C=C4C=C(O)C(=O)C=C4O[C@@]3(C)CC[C@@H]12` [PUUPEHENONE], the IC50 stood at 0.38 µg/mL (≈ 1.16 µM) with Cryptococcus neoformans [6]; 3.02 µg/mL (≈ 9.19 µM) in the assay with Candida albicans [7]; 1.49 µg/mL (≈ 4.54 µM) in the assay with Pichia kudriavzevii [8]; 2.67 µg/mL (≈ 8.13 µM) in the assay with Nakaseomyces glabratus [9]; 5.63 µg/mL (≈ 17.1 µM) with Aspergillus fumigatus [10] (ATCC 90906, 48 h). In addition, the MFC is 1.25 µg/mL (≈ 3.81 µM) in the assay with Cryptococcus neoformans [6], 10 µg/mL (≈ 30.4 µM) against Candida albicans [7], 2.5 µg/mL (≈ 7.61 µM) with Pichia kudriavzevii [8] and 10 µg/mL (≈ 30.4 µM) with Nakaseomyces glabratus [9]. The MIC against Cryptococcus neoformans [6] came to 0.63 µg/mL (≈ 1.92 µM); against Candida albicans [7], 10 µg/mL (≈ 30.4 µM); against Pichia kudriavzevii [8], 2.5 µg/mL (≈ 7.61 µM); in the assay with Nakaseomyces glabratus [9] it was 10 µg/mL (≈ 30.4 µM); with Aspergillus fumigatus [10] (ATCC 90906, 48 h) it was 10 µg/mL (≈ 30.4 µM). In addition, the MFC result with Aspergillus fumigatus [10] is “inactive”.
